{"source": "ChEMBL document CHEMBL2424657", "about": "“Identification of the KDM2/7 histone lysine demethylase subfamily inhibitor and its antiproliferative activity” (J Med Chem, 2013)", "key": {"HeLa [1]": {"system": "HeLa", "assay": "Cell cycle arrest in human HeLa cells assessed as increase in G0/G1 phase after 24 hrs by FACS analysis", "assay_type": "functional, cell-based", "procedure,_shortened": "(§1)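 HeLa or KYSE150 cells (5×10^5) were exposed for 24 h to 10 or 100 μM in RPMI 1640 with 10% FBS, then trypsinized. Cells were fixed in ice-cold 70% ethanol, PBS-washed and stained with propidium iodide (10 μg/mL) plus RNase A (0.2 mg/mL) for 30 min at 25 °C. Phase distribution was read by flow cytometry.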"}, "HeLa [2]": {"system": "HeLa", "assay": "Cell cycle arrest in human HeLa cells assessed as reduction in G2/M phase after 24 hrs by FACS analysis", "assay_type": "functional, cell-based", "procedure,_shortened": "as §1"}, "[3]": {"assay": "Cell cycle arrest in human KYSE-150 cells assessed as increase in G0/G1 phase after 24 hrs by FACS analysis", "assay_type": "functional, cell-based", "procedure,_shortened": "as §1"}, "[4]": {"assay": "Cell cycle arrest in human KYSE-150 cells assessed as reduction in G2/M phase after 24 hrs by FACS analysis", "assay_type": "functional, cell-based", "procedure,_shortened": "as §1"}, "[5]": {"target": "T1, Lysine-specific demethylase 7A/7B (Homo sapiens) (UniProt Q9UPP1+Q6ZMT4)", "T1 sequence (Q6ZMT4 whole entry, looked up)": "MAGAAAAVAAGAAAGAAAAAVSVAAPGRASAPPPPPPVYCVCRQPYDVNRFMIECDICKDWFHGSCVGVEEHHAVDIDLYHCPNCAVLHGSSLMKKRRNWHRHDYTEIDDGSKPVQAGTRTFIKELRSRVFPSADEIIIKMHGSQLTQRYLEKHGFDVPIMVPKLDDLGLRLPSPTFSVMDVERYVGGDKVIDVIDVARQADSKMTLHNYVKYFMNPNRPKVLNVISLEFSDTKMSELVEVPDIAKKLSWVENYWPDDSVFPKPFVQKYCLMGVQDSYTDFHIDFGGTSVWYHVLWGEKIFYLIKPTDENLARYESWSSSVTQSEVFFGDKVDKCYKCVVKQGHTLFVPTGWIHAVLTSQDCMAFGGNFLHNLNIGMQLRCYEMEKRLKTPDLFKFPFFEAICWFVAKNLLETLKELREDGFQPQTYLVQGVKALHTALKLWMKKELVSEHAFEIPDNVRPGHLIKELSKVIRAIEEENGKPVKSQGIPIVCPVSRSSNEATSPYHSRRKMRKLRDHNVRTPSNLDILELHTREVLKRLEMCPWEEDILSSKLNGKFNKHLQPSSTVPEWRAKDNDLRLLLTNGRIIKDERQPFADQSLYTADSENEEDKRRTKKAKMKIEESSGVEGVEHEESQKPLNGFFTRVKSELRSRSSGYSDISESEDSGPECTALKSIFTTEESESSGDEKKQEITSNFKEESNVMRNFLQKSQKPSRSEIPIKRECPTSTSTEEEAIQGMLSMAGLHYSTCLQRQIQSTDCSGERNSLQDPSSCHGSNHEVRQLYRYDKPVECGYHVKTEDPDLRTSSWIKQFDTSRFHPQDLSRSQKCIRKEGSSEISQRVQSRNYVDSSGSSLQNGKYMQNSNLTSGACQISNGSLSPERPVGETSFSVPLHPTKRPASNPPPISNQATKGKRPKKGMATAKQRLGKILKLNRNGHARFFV", "T1 sequence (Q9UPP1 whole entry, looked up)": "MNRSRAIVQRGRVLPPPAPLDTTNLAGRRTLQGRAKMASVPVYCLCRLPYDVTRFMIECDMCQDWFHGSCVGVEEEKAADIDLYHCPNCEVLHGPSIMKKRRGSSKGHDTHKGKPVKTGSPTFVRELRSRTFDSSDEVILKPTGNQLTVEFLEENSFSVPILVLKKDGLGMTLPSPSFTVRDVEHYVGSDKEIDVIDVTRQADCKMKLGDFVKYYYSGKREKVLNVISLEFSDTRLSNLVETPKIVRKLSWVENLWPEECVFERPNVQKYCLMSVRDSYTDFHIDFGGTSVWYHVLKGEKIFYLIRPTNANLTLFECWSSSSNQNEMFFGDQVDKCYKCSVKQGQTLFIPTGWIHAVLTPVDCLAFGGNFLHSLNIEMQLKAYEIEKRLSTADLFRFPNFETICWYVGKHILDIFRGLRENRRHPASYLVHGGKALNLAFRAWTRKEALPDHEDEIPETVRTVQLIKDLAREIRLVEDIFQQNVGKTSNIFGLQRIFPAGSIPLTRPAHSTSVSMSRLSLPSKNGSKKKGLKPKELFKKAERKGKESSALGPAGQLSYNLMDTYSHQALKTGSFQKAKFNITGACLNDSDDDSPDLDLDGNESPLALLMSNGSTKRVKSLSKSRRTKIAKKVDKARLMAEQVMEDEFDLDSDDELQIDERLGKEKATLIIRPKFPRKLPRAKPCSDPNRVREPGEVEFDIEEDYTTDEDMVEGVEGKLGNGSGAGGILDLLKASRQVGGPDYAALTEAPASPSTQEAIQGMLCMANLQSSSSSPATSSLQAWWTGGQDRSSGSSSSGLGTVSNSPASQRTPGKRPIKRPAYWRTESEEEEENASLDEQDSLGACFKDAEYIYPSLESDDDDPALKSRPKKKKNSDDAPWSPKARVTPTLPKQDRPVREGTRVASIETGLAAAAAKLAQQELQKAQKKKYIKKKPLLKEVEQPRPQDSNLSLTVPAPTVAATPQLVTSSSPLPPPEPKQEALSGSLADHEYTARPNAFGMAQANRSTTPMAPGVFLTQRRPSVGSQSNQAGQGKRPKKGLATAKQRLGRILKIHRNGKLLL", "assay": "Inhibition of KDM7A/7B in human KYSE-150 cells assessed as H3K27me2 level at GI50 after 24 hrs by Western blot analysis", "assay_type": "cell-based", "procedure,_shortened": "(§2)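 Cells (5×10^5) were treated for 24 h in OPTI-MEM and lysed in SDS buffer. Equal protein amounts, set by Bradford assay, were resolved on 4–20% SDS-PAGE and blotted. Blots were probed with anti-H3K27me2 (1:1000) and anti-H3 (1:100000) as loading reference, detected with an HRP secondary antibody, and visualized by ECL.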"}, "[6]": {"target": "T1, Lysine-specific demethylase 7A/7B (Homo sapiens)", "assay": "Inhibition of KDM7A/7B in human HeLa cells assessed as H3K27me2 level at GI50 after 24 hrs by Western blot analysis", "assay_type": "cell-based", "procedure,_shortened": "as §2"}, "N2a": {"system": "N2a", "assay": "Growth inhibition of mouse N2A cells after 48 hrs by MTT assay", "assay_type": "functional", "procedure,_shortened": "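Cells were seeded at 5000/well in RPMI 1640 with 10% FBS and allowed to attach overnight, then exposed for 48 h at 37 °C in 5% CO2. MTT was added for 3 h, and the dye was solubilized in HCl–2-propanol and read at 560 nm (reference 750 nm).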"}, "[7]": {"target": "Lysine-specific demethylase 6A (Homo sapiens, UniProt O15550)", "sequence (O15550 whole entry)": "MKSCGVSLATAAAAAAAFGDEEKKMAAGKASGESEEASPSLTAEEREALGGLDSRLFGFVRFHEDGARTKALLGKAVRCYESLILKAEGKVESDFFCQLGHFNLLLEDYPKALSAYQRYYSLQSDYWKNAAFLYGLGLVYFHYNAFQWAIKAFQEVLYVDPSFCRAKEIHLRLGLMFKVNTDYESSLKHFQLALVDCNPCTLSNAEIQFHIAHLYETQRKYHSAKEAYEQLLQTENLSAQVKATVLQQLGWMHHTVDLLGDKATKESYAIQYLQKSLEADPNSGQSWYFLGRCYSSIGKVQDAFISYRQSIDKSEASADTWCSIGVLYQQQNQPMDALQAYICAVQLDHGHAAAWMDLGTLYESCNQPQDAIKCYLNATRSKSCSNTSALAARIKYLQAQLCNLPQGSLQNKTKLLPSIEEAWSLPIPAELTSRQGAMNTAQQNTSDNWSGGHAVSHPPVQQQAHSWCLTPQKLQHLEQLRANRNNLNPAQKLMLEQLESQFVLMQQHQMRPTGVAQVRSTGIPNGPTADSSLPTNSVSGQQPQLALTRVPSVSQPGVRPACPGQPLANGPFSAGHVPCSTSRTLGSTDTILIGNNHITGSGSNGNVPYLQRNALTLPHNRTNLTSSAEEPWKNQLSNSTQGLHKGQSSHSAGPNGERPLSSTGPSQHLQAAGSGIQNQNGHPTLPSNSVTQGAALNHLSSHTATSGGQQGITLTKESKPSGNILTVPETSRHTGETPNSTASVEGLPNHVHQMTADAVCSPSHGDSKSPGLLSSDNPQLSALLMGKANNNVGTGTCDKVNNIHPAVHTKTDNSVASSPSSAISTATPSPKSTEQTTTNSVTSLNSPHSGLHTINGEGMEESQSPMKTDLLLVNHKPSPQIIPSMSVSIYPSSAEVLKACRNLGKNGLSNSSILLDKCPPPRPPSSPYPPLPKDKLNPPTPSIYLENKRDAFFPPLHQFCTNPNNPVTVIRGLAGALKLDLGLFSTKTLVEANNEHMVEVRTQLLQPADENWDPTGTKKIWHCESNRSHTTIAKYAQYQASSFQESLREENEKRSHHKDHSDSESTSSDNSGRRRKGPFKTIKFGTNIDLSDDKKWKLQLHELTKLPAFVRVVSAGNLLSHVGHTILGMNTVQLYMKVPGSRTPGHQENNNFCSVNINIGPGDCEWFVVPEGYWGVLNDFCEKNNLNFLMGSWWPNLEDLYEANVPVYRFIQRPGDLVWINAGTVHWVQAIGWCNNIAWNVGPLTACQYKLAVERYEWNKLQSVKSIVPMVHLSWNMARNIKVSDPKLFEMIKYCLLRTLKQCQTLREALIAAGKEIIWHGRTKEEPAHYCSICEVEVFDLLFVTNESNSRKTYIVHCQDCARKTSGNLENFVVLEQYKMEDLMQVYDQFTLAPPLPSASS", "assay": "Inhibition of human recombinant KDM6A after 120 mins"}}, "note": "Activity calls are given as the source filed them. The calls are words filed in the database; no cut-off is given here."}
{"compound": "O=C(O)CCN(O)C(=O)CCCCCCCCC1CC1", "values": [{"measurement": "Activity", "setting": "HeLa [1]", "value": "Dose-dependent effect"}, {"measurement": "Activity", "setting": "HeLa [2]", "value": "Dose-dependent effect"}, {"measurement": "Activity", "setting": "[3]", "value": "Dose-dependent effect"}, {"measurement": "Activity", "setting": "[4]", "value": "Dose-dependent effect"}, {"measurement": "inhibition", "setting": "[5]", "value": "Active"}, {"measurement": "inhibition", "setting": "[6]", "value": "Active"}, {"measurement": "GI50", "setting": "N2a", "value": 86, "unit": "µM"}, {"measurement": "IC50", "setting": "[7]", "value": "> 100", "unit": "µM"}]}
